High-throughput results deposited in PubChem BioAssay by several laboratories.
This is a sample that favours compounds with a hit; in the whole collection about 3% have one here.
T cruzi inh: T. cruzi replication inhibition. T. cruzi beta-gal in NIH3T3, luminescence, 90 h. inhibition, % (no concentration beside the values). actives 1.4% (n = 300,000). AID 1885;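 active = mean inhibition across valid replicates above about 55%, limit read from the data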;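 also: signal also drops with host cell toxicity which is not excluded here; higher percent means less beta-gal luminescence so fewer parasites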
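Assay system: NIH/3T3 host cells with β-galactosidase reporter T. cruzi; input: 5,000 host fibroblasts per well; compound: single 50 nL compound addition per well in DMSO; timing: ≥90 h infection period, 3 h prior cell attachment; measured by: GalScreen β-gal luminescence, detergent lysis, 60 min; evaluation: percent inhibition of parasite-derived β-gal signal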
NRP1-CendR mod: alters CendR peptide binding to human NRP-1 | O14786 | FAM-RPARPAR peptide binding to NRP-1, fluorescence polarization | inhibition, % at 25 µM | actives 0.85% (n = 360,000);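 active = inhibition or corrected inhibition above about 18%, plus a signal ratio from 0.5 to 1.5, limit read from the data, passing the limit was not always enough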
Target sequence (O14786 whole entry, looked up): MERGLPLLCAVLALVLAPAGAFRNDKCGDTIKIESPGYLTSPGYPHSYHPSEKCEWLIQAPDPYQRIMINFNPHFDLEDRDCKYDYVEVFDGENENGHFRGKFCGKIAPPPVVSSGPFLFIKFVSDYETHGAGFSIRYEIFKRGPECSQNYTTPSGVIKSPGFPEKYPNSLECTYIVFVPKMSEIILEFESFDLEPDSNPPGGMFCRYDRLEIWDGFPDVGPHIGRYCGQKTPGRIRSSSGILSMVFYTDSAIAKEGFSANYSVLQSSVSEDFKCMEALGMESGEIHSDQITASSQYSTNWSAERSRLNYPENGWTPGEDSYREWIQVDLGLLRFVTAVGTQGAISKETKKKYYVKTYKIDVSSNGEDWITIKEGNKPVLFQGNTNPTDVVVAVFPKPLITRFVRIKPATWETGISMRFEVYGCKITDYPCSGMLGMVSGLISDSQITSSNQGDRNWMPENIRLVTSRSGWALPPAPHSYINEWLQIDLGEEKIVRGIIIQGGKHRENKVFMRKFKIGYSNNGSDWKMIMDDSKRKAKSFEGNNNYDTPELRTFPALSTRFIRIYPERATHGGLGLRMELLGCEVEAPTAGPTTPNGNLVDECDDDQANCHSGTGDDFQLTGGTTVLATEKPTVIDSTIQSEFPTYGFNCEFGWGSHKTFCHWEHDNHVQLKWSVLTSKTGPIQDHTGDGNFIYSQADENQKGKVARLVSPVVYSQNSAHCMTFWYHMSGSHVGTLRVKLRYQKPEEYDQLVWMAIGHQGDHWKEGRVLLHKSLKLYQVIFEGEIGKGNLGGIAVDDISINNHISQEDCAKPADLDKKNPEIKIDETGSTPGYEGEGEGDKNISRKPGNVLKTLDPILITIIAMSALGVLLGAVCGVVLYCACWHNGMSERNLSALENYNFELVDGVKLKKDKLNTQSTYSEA
AI-2 QS mod: modulates the Vibrio harveyi AI-2 quorum sensing system | Vibrio harveyi JMH597 AI-2 luminescence/OD600 ratio, 9 h; stronger effect = lower value; strain lacks LuxN and CqsS sensors; 0 = neutral-control median | activity change, % at 7.5 µM | actives 0.4% (n = 300,000) | AID 2094; in the data active = activity change below about -75%, passing the limit was not always enough;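 also: luminescence divided by OD600 gain over 9 h not by final OD600 alone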
V-ATPase pHluor: yeast V-ATPase proton transport regulation by pHLuorin | S. cerevisiae, pHLuorin cytosolic pH fluorescence | actives 0.37% (n = 350,000) | response, % at 10 µM; in the data active = response mostly above about 7.3%, no sharp cut-off; inactive = mostly below about 5.4%; also: actives read high
HIF act: HIF pathway transcriptional activation | U2OS HRE-luciferase reporter, luminescence; normalized: DMSO 0%, desferrioxamine 100% | activation, % at 7.5 µM (by protocol) | actives 0.32% (n = 300,000) | AID 1910;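 active = mean activation of at least 10% of the iron chelator positive control signal, with at least half of replicates also reaching 10%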
Yeast superoxide: yeast age-related superoxide inhibition as caloric restriction mimetic | actives 0.18% (n = 330,000) | S. cerevisiae aged cells, superoxide DHE fluorescence; stronger effect = lower value | superoxide response (% of plate mean), % at 10 µM;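 active = superoxide response under a set limit, about three screen SD below normal, cut at about 65% in these data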;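 also: yeast aged for seven days with compound at 30 °C before DHE staining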
JMH597 growth: retest Vibrio harveyi JMH597 growth inhibition; shares compounds with AI-2 QS mod; OD600 absorbance, 9 h; lacks LuxN and CqsS sensors; growth inhibition, % at 7.5 µM; actives 1% (n = 750);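 active = every replicate shows growth inhibition above 50%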
BB721 const-QS lum: retest counter-screen: BB721 constitutive quorum sensing luminescence decrease; actives 95% (n = 750); shares compounds with AI-2 QS mod; inhibition, % at 7.5 µM; Vibrio harveyi BB721 luminescence, 9 h;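 active = inhibition above about 80% in every replicate, not just on average, limit read from the data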
BB721 growth rt: retest: blocks Vibrio harveyi BB721 growth; shares compounds with AI-2 QS mod; OD600 absorbance, 9 h; growth inhibition, % at 7.5 µM; actives 3% (n = 750);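 active = every replicate shows growth inhibition above 50%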
AI-2 QS JMH597: Vibrio harveyi AI-2 signaling luminescence modulation – JMH597 strain, confirmation. actives 97% (n = 750). inhibition, % at 7.5 µM. shares compounds with AI-2 QS mod. Vibrio harveyi JMH597 AI-2 quorum sensing luminescence, 9 h; luxN and CqsS knockout, AI-2 only;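 active = every replicate shows more than 75% inhibition of signal versus neutral control wells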
CR mimetic CP: confirmation of caloric restriction mimetics inhibiting yeast age-related superoxide; shares compounds with Yeast superoxide; S. cerevisiae aging, superoxide DHE fluorescence; stronger effect = lower value; superoxide response (% of plate), % at 10 µM; actives 1% (n = 850); AID 434994;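 active = superoxide signal below 65% of the plate average of sample wells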;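 also: cells aged with compound for 7 days at 30 degrees C before staining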
DHE counter: counter-screen for compounds affecting DHE oxidation and fluorescence in yeast; fluorescence response, % at 10 µM; S. cerevisiae BY4741, flow cytometry; stronger effect = lower value; 850 tested, under 10 active; shares compounds with Yeast superoxide;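 active = fluorescence response below 15%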;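 also: lower means stronger quenching of DHE signal or ROS scavenging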
A number is an active result; – = inactive; · = no result shown.

SMILES | T cruzi inh | NRP1-CendR mod | AI-2 QS mod | V-ATPase pHluor | HIF act | Yeast superoxide | others
Cc1ccsc1C(=O)C1CCCN(Cc2cc3ccccc3o2)C1 (stereo not drawn) | – | – | – | – | – | –
Cc1cnc(-n2c(=S)[nH]c3ccccc3c2=O)s1 | · | – | · | – | · | –
COc1cccc(C(=O)C2CCCN(Cc3ccc(F)cc3)C2)c1 (stereo not drawn) | – | – | – | – | – | –
C[C@]12CCC3C(CCC4=C/C(=N/OCC(=O)NC(CCC(=O)O)C(=O)O)CC[C@@]43C)C1CCC2O (stereo partly drawn) | – | – | – | – | – | 58 | CR mimetic CP=–;DHE counter=–
O=C(Cc1ccccc1)OCC(=O)c1ccccc1 | – | – | -80 | – | – | – | JMH597 growth=–;BB721 const-QS lum=96;BB721 growth rt=–;AI-2 QS JMH597=97
Cc1ccsc1C(=O)C1CCCN(Cc2c(C)nn(C(C)C)c2C)C1 (stereo not drawn) | 62 | – | – | – | – | –
Cc1ccc(CN2CCCC(C(=O)c3sccc3C)C2)o1 (stereo not drawn) | 66 | – | – | – | – | –
C#C[C@]1(O)[C@H](O)CC2C3CC[C@H]4C[C@@H](O)CC[C@]4(C)C3CC[C@@]21C (stereo partly drawn) | · | – | · | · | · | – | CR mimetic CP=–;DHE counter=–
CN(C)c1ccc([N+](=O)[O-])c([N+](=O)[O-])c1 | · | 29 | · | – | · | ·
CCn1cc(CN2CCCC(C(=O)c3cccc(OC)c3)C2)c(C)n1 (stereo not drawn) | 58 | – | – | – | – | –
Cc1ccsc1C(=O)C1CCCN(Cc2cnc(N3CCCC3)s2)C1 (stereo not drawn) | 63 | – | – | – | – | –
O=C1NCN(c2ccccc2)C12CCN(C(c1cccs1)c1nnnn1Cc1ccccc1)CC2 (stereo not drawn) | · | – | · | · | · | ·
COC(=O)C1=C(c2ccccc2)C[C@@H]2CC[C@H]1N2C(=O)N1CCCC1 | – | – | – | – | – | –
Nc1cc2nc3ccccc3nc2cc1N | – | – | – | – | – | 41 | CR mimetic CP=–;DHE counter=–
Cn1c(O)c(C(=Nc2ccc(F)cc2)c2ccccc2Cl)c(=O)n(C)c1=O | – | – | – | – | – | 62 | CR mimetic CP=–;DHE counter=–
C[C@]12CC(=O)CC1CCC1C2CC[C@@]2(C)C1CC[C@@H]2O (stereo partly drawn) | – | – | – | – | – | –
C[C@]12CCC3C(CC[C@@H]4CC(=O)CC[C@]34C)C1CC[C@@H]2O (stereo partly drawn) | · | – | · | – | · | 54 | CR mimetic CP=–;DHE counter=–
COc1cccc(C(=O)C2CCCN(Cc3ccc4nsnc4c3)C2)c1 (stereo not drawn) | – | – | – | – | 243 | –
S=C1CN=C(c2ccccc2)c2cc(Cl)ccc2N1 | – | – | – | 25 | – | –
Cc1ccsc1C(=O)C1CCCN(Cc2cccc(-n3cccn3)c2)C1 (stereo not drawn) | – | – | – | – | – | –
CN(C)CCn1cnc2ccccc21 | – | – | – | – | – | –
CCOc1ccc(NC2=NCCCS2)cc1 | – | – | – | – | – | –
O=S(=O)(c1ccc(Cl)cc1)N1CCCCC1c1cccnc1 (stereo not drawn) | 71 | – | – | – | – | –
CCc1ccc(NC(=O)CN2CC(c3ccccc3)CC2=O)cc1 (stereo not drawn) | – | – | -81 | – | – | – | JMH597 growth=–;BB721 const-QS lum=88;BB721 growth rt=–;AI-2 QS JMH597=92
C[C@]12CCC(=O)CC1CCC1C2CC[C@]2(C)C(OC(=O)CCC(=O)O)CCC12 (stereo partly drawn) | – | – | – | – | – | 64 | CR mimetic CP=–;DHE counter=–
SMILES | T cruzi inh | NRP1-CendR mod | AI-2 QS mod | V-ATPase pHluor | HIF act | Yeast superoxide | others
Cc1cccc(C)c1-n1nnnc1C(c1cccs1)N1CCC2(CC1)C(=O)NCN2c1ccccc1 (stereo not drawn) | · | – | · | · | · | ·
O=C(Cc1ccccc1)OCC(=O)c1ccc(F)cc1 | · | – | · | – | · | –
CCCn1ncc(CN2CCCC(C(=O)c3cccc(OC)c3)C2)c1C (stereo not drawn) | 68 | – | – | – | – | –
O=C1COc2ccc(C(=O)COC(=O)Cc3ccccc3)cc2N1 | – | – | -90 | – | – | – | JMH597 growth=–;BB721 const-QS lum=96;BB721 growth rt=–;AI-2 QS JMH597=98
O=[N+]([O-])c1ccccc1-c1cc(-c2ccccc2)cc(-c2ccccc2)[n+]1Cc1ccccc1Cl | 56 | · | – | · | – | –
CNC(C(=O)c1ccccc1)C(OC)c1cccc([N+](=O)[O-])c1 (stereo not drawn) | – | – | – | – | – | –
Cc1ccsc1C(=O)C1CCCN(Cc2ccc(-n3cccn3)cc2)C1 (stereo not drawn) | 61 | – | – | – | – | –
c1cnc2c(c1)ccc1ncccc12 | – | – | – | – | · | –
C[C@]12CCC3C(CC[C@H]4C[C@@H](O)CC[C@]34C)C1C[C@@H](O)[C@]2(C)O (stereo partly drawn) | · | 28 | · | – | · | – | CR mimetic CP=–;DHE counter=–
CN(C)CC#CCn1c2ccccc2c2ccccc21 | – | – | – | – | – | – | CR mimetic CP=–;DHE counter=–
C[C@]12CC[C@H](O)CC1C(=O)CC1C2CC[C@@]2(C)C1CC[C@@H]2O (stereo partly drawn) | · | – | · | – | · | – | CR mimetic CP=–;DHE counter=–
O=C(CCc1ccccc1)N1Cc2cc(-c3cccc(F)c3)ccc2-n2nncc2C1 | · | – | · | · | · | ·
O=[N+]([O-])c1ccccc1CCl | · | – | · | – | · | –
CN1CCN(c2nc3c(c(=O)[nH]2)CCC3)CC1 | – | – | – | – | – | –
CCCn1cc(CN2CCCC(C(=O)c3cccc(OC)c3)C2)c(C)n1 (stereo not drawn) | – | – | – | – | – | –
C[C@]12CCC(=O)C[C@@H]1CC[C@@H]1[C@@H]2CC[C@]2(C)[C@@H](O)CC[C@@H]12 | · | – | · | – | · | 54 | CR mimetic CP=–;DHE counter=–
